Results from ChEMBL document CHEMBL1124004, “Inhibitors of cyclic AMP phosphodiesterase. 3. Synthesis and biological evaluation of pyrido and imidazolyl analogues of 1,2,3,5-tetrahydro-2-oxoimidazo[2,1-b]quinazoline” (J Med Chem, 1988).
The source made the active and inactive calls. No cut-off for these calls is given here.

Assays:
Phosphodiesterase 3 [1] = biological target: T1, Phosphodiesterase 3 (Homo sapiens, UniProt Q14432+Q13370); experiment: Inhibition of platelet cAMP phosphodiesterase
Homo sapiens [2] = species: Homo sapiens; experiment: Inhibition of ADP induced platelet aggregation; assay type: functional
Method in brief: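 Human platelets with ADP as the aggregating stimulus. Each assay was run in triplicate at five inhibitor concentrations. The mean at each concentration was plotted and the IC50 was read graphically.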

Canis familiaris [3] = species: Canis familiaris; experiment: Dose at which 50% blood pressure decrease in dogs; assay type: functional; conditions: Canis lupus familiaris
Method in brief: (§1)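 Instrumented, anesthetized dogs. Cardiac force, heart rate and blood pressure response curves were plotted against dose. When n > 1, the mean at each dose level was plotted.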

Canis familiaris [4] = experiment: Percent maximum increase in cardiac force in anesthetized dogs using isoproterenol as agonist at 125 nmol/kg; assay type: functional, Canis lupus familiaris, Heart
Method in brief: (§2)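 Instrumented, anesthetized dogs. Cardiac force rise from the test agent is expressed as a percent of the maximum cardiac force increase seen in the same animal with isoproterenol as agonist. N = number of experiments.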

Canis familiaris [5] = species: Canis familiaris; experiment: Dose at which 50% maximal effect for cardiac force increase in dogs; assay type: functional; conditions: Canis lupus familiaris, Heart; method in brief: as §1
Canis familiaris [6] = species: Canis familiaris; experiment: Dose at which 50% heart rate increase in dogs; assay type: functional; conditions: Canis lupus familiaris; method in brief: as §1
Canis familiaris [7] = experiment: Percent maximum increase in cardiac force in anesthetized dogs using isoproterenol as agonist at greater than 5000 nmol/kg; assay type: functional, Canis lupus familiaris, Heart
Canis familiaris [8] = experiment: Percent maximum increase in cardiac force in anesthetized dogs using isoproterenol as agonist at 75 nmol/kg; assay type: functional, Canis lupus familiaris, Heart; method in brief: as §2
Canis familiaris [9] = experiment: Percent maximum increase in cardiac force in anesthetized dogs using isoproterenol as agonist at 140 nmol/kg; assay type: functional, Canis lupus familiaris, Heart; method in brief: as §2
Phosphodiesterase 3 [10] = biological target: T1, Phosphodiesterase 3; experiment: Inhibition of human platelet cAMP phosphodiesterase at 100 uM
Homo sapiens [11] = species: Homo sapiens; experiment: Inhibition of ADP induced platelet aggregation; inactive; assay type: functional
Canis familiaris [12] = experiment: Percent maximum increase in cardiac force in anesthetized dogs using isoproterenol as agonist; inactive at all doses up to 1000 ug/kg; assay type: functional, organism-based; conditions: Canis lupus familiaris; Heart; method in brief: as §2
Canis familiaris [13] = experiment: Percent maximum increase in cardiac force in anesthetized dogs using isoproterenol as agonist at 185 nmol/kg; assay type: functional, Canis lupus familiaris, Heart; method in brief: as §2

Row | SMILES | IC50 (Phosphodiesterase 3 [1]) [µM] | IC50 (Homo sapiens [2]) [µM] | other results
1 | O=C1CN2Cc3cccnc3N=C2N1 | 330 | 200 | 
2 | CC1CC(O)=NN=C1c1ccc(-n2ccnc2)cc1 (configuration not stated) [CI-930] |  |  | ED50 (Canis familiaris [3]): 0.1 µmol/kg; Max CF response (Canis familiaris [4]): 72%; ED50 (Canis familiaris [5]): 0.1 µmol/kg; ED50 (Canis familiaris [6]): 0.1 µmol/kg
3 | O=C1CN2Cc3cnccc3N=C2N1 | 18 | 46 | ED50 (Canis familiaris [3]): > 1 µmol/kg; ED50 (Canis familiaris [5]): 0.78 µmol/kg; ED50 (Canis familiaris [6]): > 1 µmol/kg; Max CF response (Canis familiaris [7]): 27%
4 | CN(C(=O)CCCOc1ccc2c(c1)CN1CC(=O)NC1=N2)C1CCCCC1 [LIXAZINONE] |  |  | ED50 (Canis familiaris [3]): 0.05 µmol/kg; ED50 (Canis familiaris [5]): 0.02 µmol/kg; ED50 (Canis familiaris [6]): 0.03 µmol/kg; Max CF response (Canis familiaris [8]): 71%
5 | Cc1[nH]c(=O)c(C#N)cc1-c1ccncc1 [MILRINONE] |  |  | ED50 (Canis familiaris [3]): 0.59 µmol/kg; ED50 (Canis familiaris [5]): 0.09 µmol/kg; ED50 (Canis familiaris [6]): 0.19 µmol/kg; Max CF response (Canis familiaris [9]): 65%
6 | O=C1CN2Cc3ncccc3N=C2N1 | 30 | 25 | 
7 | C[C@@H]1C(=O)NC2=Nc3cccc(Cl)c3CN21 [QUAZINONE] | 0.24 |  | 
8 | CCc1[nH]c(=O)[nH]c1C(=O)c1ccncc1 [PIROXIMONE] | > 100 |  | inhibition (Phosphodiesterase 3 [10]): 40%
9 | O=C1CN2Cc3cc(OCCn4ccnc4)ccc3N=C2N1 | 2 | 40 | 
10 | O=C1CN2Cc3cc(OCc4ccccc4)ccc3N=C2N1 | 0.56 |  | 
11 | O=C1CN=C(Nc2ccc(-n3ccnc3)cc2)N1 | 250 |  | IC50 (Homo sapiens [11]): Not Active; Max CF response (Canis familiaris [12]): inactive
12 | Cc1c(Br)ccc2c1CN1C(=N2)NC(=O)C1C (configuration not stated) | 0.07 |  | 
13 | O=C1CN2Cc3cc(OCCCCCCn4ccnc4)ccc3N=C2N1 | 0.7 | 23 | 
14 | O=C1CN2Cc3ccncc3N=C2N1 | 26 | 26 | 

Now from value to molecule, other results behind:

Row | IC50 (Phosphodiesterase 3 [1]) [µM] | IC50 (Homo sapiens [2]) [µM] | SMILES | other results
15 | 0.15 |  | O=C1CN2Cc3cc(N4CCCCC4)ccc3N=C2N1 | 
16 | 0.52 |  | O=C1CN2Cc3cc(I)ccc3N=C2N1 | 
17 | 8.8 |  | O=C1CN2Cc3ccccc3N=C2N1 | 
18 | 1.5 |  | O=C1CN2Cc3cc(Cl)ccc3N=C2N1 | 
19 | 0.6 | 6 | O=C1CN2Cc3cc(-n4ccnc4)ccc3N=C2N1 | ED50 (Canis familiaris [3]): 0.64 µmol/kg; ED50 (Canis familiaris [5]): 0.18 µmol/kg; Max CF response (Canis familiaris [13]): 63%; ED50 (Canis familiaris [6]): 0.22 µmol/kg
20 | 3.3 |  | O=C1CN2Cc3cc(O)ccc3N=C2N1 | 
